Results reported in PMC13065758 (Nature Communications, 2026).

Legend:
[1] = Plasma stability assay, human plasma; assay type: in vitro ADME
How it was run: (§1)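 Test compound was spiked at 10 μM into human or mouse plasma and incubated at 37 °C with shaking for 0, 30 or 120 min. Proteins were precipitated with acetonitrile containing 1 μM chlorpropamide internal standard and removed by centrifugation. Analyte/internal-standard area ratios were measured by LC-MS/MS and expressed as percent remaining versus 0 min.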

[2] = Plasma stability assay, mouse plasma; assay type: in vitro ADME
How it was run: as §1

CCN(CC)CCOC(=O)c1ccc(N)cc1 [Procaine]
remaining at 2 h, 10 μM [1]: 0.03% | remaining at 2 h, 10 μM [2]: 3.13%
